In ChEMBL document CHEMBL1122835, “Synthesis and pharmacology of the potent angiotensin-converting enzyme inhibitor N-[1(S)-(ethoxycarbonyl)-3-phenylpropyl]-(S)-alanyl-(S)-pyroglutamic acid” (J Med Chem, 1985):

Key:
Rattus norvegicus [1] = assay: Change in heart rate was determined in renal hypertensive rat, administered orally at a dose 3 mg/kg; format: functional; details: route oral
Summary of the method: (§1)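 Renal hypertensive rats were prepared by clipping the left renal artery (0.22-mm clip) in 4-week-old male CD rats and held 6 weeks. Overnight-fasted rats were dosed orally with aqueous solution (5 mL/kg), water as control. Tail-cuff systolic pressure and heart rate measured 2 h post-dose. ANOVA with Duncan's test; ED30 by linear regression.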

Rattus norvegicus [2] = assay: Decrease in systolic blood pressure of Spontaneous Hypertensive Rats (SHR) pretreated with hydrochlorothiazide upon oral administration at 3 mm/kg; format: functional, Artery
Summary of the method: (§2)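 Male SHR, 13 weeks old, given HCTZ 25 mg/kg po in 0.25% methylcellulose daily for 3 days. Drug given orally in water (5 mL/kg) 1 h after the third dose. Tail-cuff systolic pressure and pulse-count heart rate taken 1.5 h later after 20 min warming at 38 °C. ANOVA with Duncan's test; ED30 by linear regression.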

Rattus norvegicus [3] = assay: Effect on vasopressor response caused by angiotensin I (AI) in anesthetized normotensive rat, administered intravenously at dose 0.030 mg/kg; format: functional; details: dose 0.03 mg/kg; route intravenous
Summary of the method: (§3)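 Male Charles River CD rats, 380–500 g, anesthetized with pentobarbital Na 15 mg/kg plus barbital 220 mg/kg ip, held at 37 °C. Femoral artery pressure recorded. AI 0.3 μg/kg and AII 0.1 μg/kg given iv as challenges. Cumulative iv drug in saline, 0.01–0.81 mg/kg, each dose followed by AI/AII challenges at 5-min intervals. ED50 = 50% change from control response, by linear regression.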

Rattus norvegicus [4] = assay: Effect on systolic blood pressure was determined in renal hypertensive rat, administered orally at a dose 3 mg/kg; format: functional, Artery; details: route oral; summary of the method: as §1
Rattus norvegicus [5] = assay: Effect on vasopressor response caused by angiotensin I (AI) in anesthetized normotensive rat, administered intravenously at dose 0.27 mg/kg; format: functional; details: route intravenous; summary of the method: as §3
Rattus norvegicus [6] = assay: Percent change was determined in bradykinin depressor response in anesthetized normotensive rat, administered intravenously at dose 0.010 mg/kg; format: functional; details: dose 0.01 mg/kg; route intravenous
Summary of the method: (§4)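 Male Charles River CD rats (380–500 g), pentobarbital Na 15 mg/kg plus barbital 220 mg/kg ip, tracheotomized, femoral artery/vein cannulated, kept at 37 °C. Control bradykinin 1 μg/kg iv depressor response, separate from angiotensin tests; drug iv in 0.9% saline (1 mL/kg, free base) 10 min later, Bk 5 min after each cumulative dose (0.0033–0.27 mg/kg). Maximum fall in arterial pressure versus control response; N = 8.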

Rattus norvegicus [7] = assay: Percent decrease in angiotensin I pressor response was measured in rat, administered intravenously at dose 0.030 mg/kg; format: functional; details: dose 0.03 mg/kg; route intravenous
Summary of the method: (§5)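 Anesthetized (pentobarbital Na 15 mg/kg + barbital 220 mg/kg ip), tracheotomized male Charles River CD rats, 380–500 g, femoral cannulas, heated board at 37 °C. Control pressor responses to angiotensin I 0.3 μg/kg then angiotensin II 0.1 μg/kg iv; drug iv in 0.9% saline (free base), AI and AII repeated at 5-min intervals, cumulative 0.01–0.81 mg/kg. Peak arterial pressure rise versus control.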

Canis familiaris [8] = assay: Effect on pressor response of angiotensin I in anesthetized dog, dose 0.3 mg/kg administered intravenously; format: functional, Canis lupus familiaris; details: route intravenous
Summary of the method: (§6)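 Mongrel dogs, 7.3–15.5 kg, anesthetized with barbital/pentobarbital iv, tracheotomized and vagotomized, n = 4. Cumulative iv doses in saline (0.2 mL/kg) spaced 30 min apart. AI and AII 1 μg/kg iv challenges given after each dose; the second pre-dose set served as control.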

Rattus norvegicus [9] = assay: Percent change was determined in bradykinin depressor response in anesthetized normotensive rat, administered intravenously at dose 0.0033 mg/kg; format: functional; details: route intravenous
Summary of the method: (§7)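 Anesthetized (pentobarbital/barbital ip) male Charles River CD rats, 380–500 g, kept at 37 °C. Femoral artery blood pressure recorded. Control depressor response to bradykinin 1 μg/kg iv, then cumulative iv drug in 0.9% saline (1 mL/kg), 0.0033–0.27 mg/kg. Bk challenge 5 min after each dose. ED50 = dose giving a 50% change from control, by linear regression; N = 8.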

Rattus norvegicus [10] = assay: Effect on vasopressor response caused by angiotensin I (AI) in anesthetized normotensive rat, administered intravenously at dose 0.010 mg/kg; format: functional; details: dose 0.01 mg/kg; route intravenous; summary of the method: as §3
Rattus norvegicus [11] = assay: Effect on vasopressor response caused by angiotensin I (AI) in anesthetized normotensive rat, administered intravenously at dose 0.81 mg/kg; format: functional; details: route intravenous; summary of the method: as §3
Rattus norvegicus [12] = assay: Hypotensive activity was determined in low-sodium treated rat, dose 3 mg/kg administered orally at 2 hr; format: functional; details: route oral
Summary of the method: (§8)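 Male CD rats, 11 weeks old, kept on a sodium-deficient diet for 3 weeks and fasted overnight, were dosed orally with aqueous solutions (5 mL/kg), water as control. Systolic pressure measured by tail cuff at the stated post-dose time. ANOVA with Duncan's test.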

Canis familiaris [13] = assay: Effect on pressor response of angiotensin II in conscious dog at 60-65 min, dose 0.5 mg/kg administered orally; format: functional, Canis lupus familiaris; details: route oral
Summary of the method: (§9)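 Conscious fasted mongrel dogs of both sexes, 6.8–15.3 kg, with femoral cannulas. Drug given orally in 0.25% methylcellulose with 3% glycerin (2 mL/kg), n = 4 per dose. AI 0.3, AII 0.1 and NE 1 μg/kg iv challenges. The second pre-dose set served as control; response measured at 60–65 min post-dose.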

Rattus norvegicus [14] = assay: Hypotensive activity was determined in low-sodium treated rat, dose 30 mg/kg administered orally at 5 hr; format: functional; details: route oral; summary of the method: as §8
Rattus norvegicus [15] = assay: Hypotensive activity was determined in low-sodium treated rat, dose 10 mg/kg administered orally at 2 hr; format: functional; details: route oral; summary of the method: as §8
Rattus norvegicus [16] = species on record: Rattus norvegicus; assay: Dose required to reduce systolic blood pressure by 30 mmHg in renal hypertensive rat; format: functional; details: Artery; summary of the method: as §1
Rattus norvegicus [17] = assay: Hypotensive activity was determined in low-sodium treated rat, dose 3 mg/kg administered orally at 5 hr; format: functional; details: route oral; summary of the method: as §8
Rattus norvegicus [18] = assay: Change in heart rate was determined in renal hypertensive rat, administered orally at a dose 10 mg/kg; format: functional; details: route oral; summary of the method: as §1
Rattus norvegicus [19] = assay: Activity against the bradykinin Response in anesthetized normotensive rat, administered intravenously at dose 0.090 mg/kg; format: functional; details: dose 0.09 mg/kg; route intravenous; summary of the method: as §7
Canis familiaris [20] = assay: Effect on pressor response of angiotensin I in anesthetized dog, dose 0.1 mg/kg administered intravenously; format: functional, Canis lupus familiaris; details: route intravenous; summary of the method: as §6
Canis familiaris [21] = assay: Effect on pressor response of angiotensin II in conscious dog at 60-65 min, dose 1 mg/kg administered orally; format: functional, Canis lupus familiaris; details: route oral; summary of the method: as §9
Rattus norvegicus [22] = assay: Change in heart rate was determined at a dose 30 mg/kg; format: functional; summary of the method: as §2
Canis familiaris [23] = assay: Effect on pressor response of angiotensin I in conscious dog at 60-65 min, dose 0.5 mg/kg administered orally; format: functional, Canis lupus familiaris; details: route oral; summary of the method: as §9
Rattus norvegicus [24] = assay: Hypotensive activity was determined in low-sodium treated rat, dose 10 mg/kg administered orally at 5 hr; format: functional; details: route oral; summary of the method: as §8
Rattus norvegicus [25] = assay: Percent change was determined in bradykinin depressor response in anesthetized normotensive rat, administered intravenously at dose 0.030 mg/kg; format: functional; details: dose 0.03 mg/kg; route intravenous; summary of the method: as §4
Rattus norvegicus [26] = assay: Percent decrease in angiotensin I pressor response was measured in rat, administered intravenously at dose 0.090 mg/kg; format: functional; details: dose 0.09 mg/kg; route intravenous; summary of the method: as §5
Canis familiaris [27] = assay: Effect on pressor response of angiotensin II in conscious dog at 60-65 min, dose 2 mg/kg administered orally; format: functional, Canis lupus familiaris; details: route oral; summary of the method: as §9

SMILES: CCOC(=O)[C@H](CCc1ccccc1)N[C@@H](C)C(=O)N1C(=O)CC[C@H]1C(=O)O
- Heart rate (Rattus norvegicus [1]): 460 beats min-1
- Blood pressure (Rattus norvegicus [2]): 211 mmHg
- Response (Rattus norvegicus [3]): 39 mmHg
- Activity (Rattus norvegicus [4]): 220 mmHg
- Response (Rattus norvegicus [5]): 18 mmHg
- Change (Rattus norvegicus [6]): 61%
- Decrease (Rattus norvegicus [7]): 19%
- Blood pressure (Canis familiaris [8]): 46 mmHg
- Change (Rattus norvegicus [9]): 22%
- Response (Rattus norvegicus [10]): 45 mmHg
- Response (Rattus norvegicus [11]): 4 mmHg
- Activity (Rattus norvegicus [12]): 154 mmHg
- Blood pressure (Canis familiaris [13]): 48 mmHg
- Activity (Rattus norvegicus [14]): 132 mmHg
- Activity (Rattus norvegicus [15]): 148 mmHg
- ED30 (Rattus norvegicus [16]): 5.9 mg/kg
- Activity (Rattus norvegicus [17]): 153 mmHg
- Heart rate (Rattus norvegicus [18]): 438 beats min-1
- Response (Rattus norvegicus [19]): -61 mmHg
- Blood pressure (Canis familiaris [20]): 60 mmHg
- Blood pressure (Canis familiaris [21]): 48 mmHg
- Heart rate (Rattus norvegicus [22]): 381 beats min-1
- Blood pressure (Canis familiaris [23]): 47 mmHg
- Activity (Rattus norvegicus [24]): 143 mmHg
- Change (Rattus norvegicus [25]): 69%
- Decrease (Rattus norvegicus [26]): 31%
- Blood pressure (Canis familiaris [27]): 40 mmHg
